Experimental data published in PubChem BioAssay.
The source made the active and inactive calls.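 Rule for the calls, unless noted: active = visual image review flags a hit and inhibition of aggregation exceeds 20%; inconclusive = visual hit but inhibition at or below 20%; inactive = no hit on visual image review.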

Key:
[1] = inhibitors of TNFa-induced NFkB p65 translocation, primary screen, imaging, HUVEC, MLSMR starter and 10KST1 sets (AID 438;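 active = inhibition above 20% together with a positive visual image hit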;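 note: compound added about 3h40 before a 20 min TNFalpha stimulation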;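 for inhibition: signal is the nuclear over cytoplasmic p65 intensity ratio per well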); conditions: HUVEC TNFa-induced p65 nuclear translocation; cell count: measured here: nuclei count (cytotoxicity indicator), at 2.08 µM; inhibition: at 2 µM, stronger effect = higher value, 0% TNFa-plus-vehicle, 100% no-TNFa wells
[2] = reduction of polyQ htt aggregates in cells – imaging, exon1htt(103Q)mCFP cells, high-content imaging, primary screen (AID 483); conditions: exon1htt(103Q)mCFP cell line, aggregate imaging, at 2 µM; inhibition of aggregation: stronger effect = higher value; nuclei count: measured here: cell count, toxicity;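 note: compound exposure lasted 3 days before fixation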;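 for nuclei count: percent of the per-plate median nuclei count of sample wells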
[3] = endothelial E-selectin expression blockers – imaging, HUVEC, immunofluorescence, MLSMR starter and 10KST1 sets, primary screen (AID 487;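 active = visually confirmed hit in the image check and inhibition above 20%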;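 for inhibition: signal is fraction of cell area covered by stained E-selectin grains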;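 for nuclei count: 100% = median nuclei count of all wells on the same plate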); conditions: HUVEC TNFalpha-induced E-selectin immunofluorescence imaging, at 2 µM; inhibition: stronger effect = higher value; nuclei count: measured here: cell number, toxicity
[4] = biological target: Voltage-gated potassium channel subunit beta-2 (Rattus norvegicus) (UniProt P62483); test: inhibitors of rat Kvbeta2 reductase activity – biochemical, NADPH fluorescence, primary screen (AID 622;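 active = fluorescence slope higher than the sample average by over 3 SD, cut at about -0.22 in these data, passing the limit was not always enough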;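 note: slope of raw intensity against log time taken from 70 to 1610 s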); conditions: recombinant KvBeta, 4-cyanobenzaldehyde reduction, at 10 µM, stronger effect = higher value
[5] = biological target: Voltage-gated potassium channel subunit beta-2 (Rattus norvegicus) (UniProt P62483); test: enhancers of rat Kvbeta2 NADPH turnover – biochemical, NADPH fluorescence, primary screen (AID 623;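 active = NADPH fluorescence slope more negative than the mean of all samples by about 3 SD, 99.7% confidence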;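 note: fluorescence intensity change per second fitted from 20 to 320 s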); conditions: Recombinant KvBeta, NADPH fluorescence decrease slope, 10 min; at 10 µM; stronger effect = lower value
[6] = biological target: Muscarinic acetylcholine receptor M4 (Homo sapiens) (UniProt P08173); test: M4-linked GIRK flux change, two-sided – cell-based, HEK293 M4/GIRK, thallium flux, BTC-AM, M4 allosteric agonist project, primary screen (AID 625;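 active = fluorescence slope after compound addition differing from the mean of all tested samples at 99.7% confidence, mostly higher but some lower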;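 note: thallium influx through GIRK channels coupled to M4 in HEK293 cells with BTC-AM dye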); conditions: at 10 µM, actives lie on both sides
In short: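 Assay system: HEK293 cells with M4 receptor and GIRK channels / Controls: carbachol and DMSO controls / Schedule: 1 h dye loading, 2 min kinetic read / Technique: kinetic fluorescence with BTC-AM dye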

[7] = blockers of RIG-like receptor reporter activation – cell-based, Sendai virus stimulus, luciferase, 10K MLSCN set, TLR/RLR signaling modifier project, primary screen (AID 602276;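 active = inhibition at or above 50% at 10 µM; inactive = inhibition below 50%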;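 note: firefly luciferase from ISG56 promoter only with Renilla not read in this screen; 0% = Sendai virus plus DMSO and 100% = medium plus DMSO without virus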); conditions: HEK293 RL24 IRF3 luciferase reporter, at 10 µM, stronger effect = higher value
[8] = TLR3 IRF3 reporter activation blockers – cell-based, poly I:C stimulus, luciferase, 10K MLSCN set, primary screen (AID 602277;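 active = inhibition of the reporter signal at or above 50%; inactive = inhibition below 50%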); conditions: HEK293-TLR3 RL24 IRF3 luciferase reporter, at 10 µM, stronger effect = higher value

Muscarinic acetylcholine receptor M4 (Homo sapiens), sequence (P08173 whole entry, looked up): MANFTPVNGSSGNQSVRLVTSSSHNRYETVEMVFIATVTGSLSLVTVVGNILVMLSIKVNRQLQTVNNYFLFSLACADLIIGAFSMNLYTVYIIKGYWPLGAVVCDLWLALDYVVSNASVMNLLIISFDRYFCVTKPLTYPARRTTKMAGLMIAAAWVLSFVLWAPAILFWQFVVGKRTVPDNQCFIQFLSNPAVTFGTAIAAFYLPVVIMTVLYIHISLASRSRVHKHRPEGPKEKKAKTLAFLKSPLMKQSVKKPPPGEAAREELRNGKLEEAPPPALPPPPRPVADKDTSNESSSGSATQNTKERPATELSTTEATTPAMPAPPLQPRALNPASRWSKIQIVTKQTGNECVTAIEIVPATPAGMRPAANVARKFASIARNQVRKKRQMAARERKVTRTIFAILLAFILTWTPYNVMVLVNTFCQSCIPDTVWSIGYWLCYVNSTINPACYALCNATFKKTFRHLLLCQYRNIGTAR
Voltage-gated potassium channel subunit beta-2 (Rattus norvegicus), sequence (P62483 whole entry, looked up): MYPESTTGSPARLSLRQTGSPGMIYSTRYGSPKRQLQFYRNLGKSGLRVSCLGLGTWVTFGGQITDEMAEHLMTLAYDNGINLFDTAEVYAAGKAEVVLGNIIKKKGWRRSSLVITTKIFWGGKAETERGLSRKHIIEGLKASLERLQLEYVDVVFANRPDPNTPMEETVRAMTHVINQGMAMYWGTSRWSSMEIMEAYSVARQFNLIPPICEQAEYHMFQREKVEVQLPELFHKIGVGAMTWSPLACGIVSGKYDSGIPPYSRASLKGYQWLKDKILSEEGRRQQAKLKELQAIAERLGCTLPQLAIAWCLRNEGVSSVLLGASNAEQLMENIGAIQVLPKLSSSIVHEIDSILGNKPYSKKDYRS

Compound	cell count [1]	inhibition [1]	inhibition of aggregation [2]	nuclei count [2]	inhibition [3]	nuclei count [3]	fluorescence slope [4]	NADPH fluorescence slope [5]	fluorescence slope [6]	inhibition [7]	inhibition [8]
O=C(c1ccc2c(c1)OCO2)N1CCNc2ccccc2C1	518	-0.5% (inactive)	21.2% (inactive)	91%	-14.3% (inactive)	85.2%	-0.559 (inactive)	-3.1e-05 (inactive)	0.00561 (inactive)	8.51% (inactive)	2.68% (inactive)
COc1ccc(-n2ncc3c(NCc4ccc5c(c4)OCO5)ncnc32)cc1	360	-4.3% (inactive)	9.7% (inactive)	94.3%	-9.3% (inactive)	105%	-0.539 (inactive)	-4.4e-05 (inactive)	0.00526 (inactive)	-4.14% (inactive)	-24.9% (inactive)
CC1CCN(C(=O)c2ccc(C(=O)N3CCC(C)CC3)cc2)CC1	348	4.7% (inactive)	2.4% (inactive)	95.8%	33.2% (inactive)	76.8%	-0.459 (inactive)	-3e-05 (inactive)	0.00464 (inactive)	12.9% (inactive)	12.8% (inactive)
Nc1nonc1NC(=O)CSc1nc2ccccc2s1	519	-8.4% (inactive)	39.8% (active)	61.2%	-50.5% (inactive)	103%	-0.515 (inactive)	-0.000124 (inactive)	0.00565 (inactive)	-7.11% (inactive)	15.4% (inactive)
Cc1ccc(S(=O)(=O)NCCc2ccncc2)cc1	560	-1.9% (inactive)	6.8% (inactive)	92.8%	-47.2% (inactive)	106%	-0.578 (inactive)	-5.6e-05 (inactive)	0.00601 (inactive)	7.81% (inactive)	17.1% (inactive)
Cc1ccc(C(=O)CSc2nnc(-c3cccnc3)n2N)cc1	614	-20.3% (inactive)	-15.4% (inactive)	89.2%	5.4% (inactive)	95.7%	-0.534 (inactive)	-5.6e-05 (inactive)	0.00446 (inactive)	-0.185% (inactive)	51.1% (active)
CC1=C(C(N)=O)C(c2ccc(Cl)cc2Cl)n2ncnc2N1 (centres undefined)	631	-2.5% (inactive)	18.4% (inactive)	105%	-129% (inactive)	106%	-0.558 (inactive)	2e-05 (inactive)	0.00707 (inactive)	29.3% (inactive)	33.2% (inactive)
CC(=O)Nc1cccc(-c2nnc(-c3ccccc3)o2)c1	378	0.4% (inactive)	4.1% (inactive)	105%	-93.4% (inactive)	136%	-0.582 (inactive)	-3e-05 (inactive)	0.00721 (inactive)	-35.6% (inactive)	-134% (inactive)
CCOC(=O)N1CCN(S(=O)(=O)c2ccc(Br)s2)CC1	350	-8.6% (inactive)	-13.3% (inactive)	84.3%	-27.3% (inactive)	98.6%	-0.553 (inactive)	-1.3e-06 (inactive)	0.00427 (inactive)	21.3% (inactive)	11.6% (inactive)
CCOC(=O)C1=C(C)NC(=O)C(C#N)C1c1ccco1 (centres undefined)	319	-1.2% (inactive)	6.1% (inactive)	86.2%	-59.3% (inactive)	127%	-0.39 (inactive)	3.3e-05 (inactive)	0.00489 (inactive)	15.7% (inactive)	20.3% (inactive)
O=c1c2ccccc2nnn1CSc1nc2cc(Cl)ccc2c(=O)n1Cc1ccco1	386	12.2% (inactive)	7.5% (inactive)	76%	-101% (inactive)	113%	-0.56 (inactive)	-5e-05 (inactive)	0.00813 (inactive)	-18.1% (inactive)	-12.2% (inactive)
CC1CCc2nc(NC(=O)CN3CCN(Cc4ccc5c(c4)OCO5)CC3)sc2C1 (centres undefined)	641	-9.3% (inactive)	2% (inactive)	100%	-24.4% (inactive)	97.3%	-0.544 (inactive)	-6.2e-05 (inactive)	0.00492 (inactive)	11.9% (inactive)	10.6% (inactive)
COc1ccccc1C(=O)Nc1ccc(N2CCN(S(C)(=O)=O)CC2)cc1	320	-6.8% (inactive)	7% (inactive)	127%	18.3% (inactive)	116%	-0.242 (inactive)	-2.5e-06 (inactive)	0.00706 (inactive)	-8.58% (inactive)	-50.2% (inactive)
COc1ccccc1NC(=O)c1nnn(CC(=O)Nc2ccccc2)c1N	234	-4.4% (inactive)	-30.9% (inactive)	95.9%	-9.9% (inactive)	103%	-0.416 (inactive)	5.5e-05 (inactive)	0.00673 (inactive)	9.85% (inactive)	23.6% (inactive)
